Columns and labels:
[1] = biological target: 5-hydroxytryptamine receptor 1E (Homo sapiens) (UniProt P28566); assay: Displacement of [3H]-5-HT from recombinant human 5-HT1ER expressed in HEK cell membranes at 10 uM after 90 mins by scintillation counting method relative to control
Rattus norvegicus [2] = assay: Drug discrimination in WAY163909-trained Sprague-Dawley rat assessed as increase in WAY163909-appropriate lever responding at 0.5 mg/kg, ip treated 15 mins prior to test relative to control; type: functional
Summary of the method: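 Water-restricted male Sprague–Dawley rats were trained to discriminate WAY163909 (0.75 mg/kg ip, 15 min pretreatment) from saline under FR20, to a criterion of ≥80% correct for 10 sessions. Test doses were given ip 15 min before test: compound alone (0.125–1.0 mg/kg) or compound 0.5 mg/kg plus WAY163909 0.5 mg/kg. Read-out was % drug-lever responding; only rats completing FR20 within 15 min were counted.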

Rattus norvegicus [3] = assay: Effect on inactive lever presses in Sprague-Dawley rat at 1 mg/kg, ip administered as single dose 15 mins prior to self administration of cocaine; type: organism-based; conditions: in vivo, 0.25 h
Summary of the method: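 Catheterized male Sprague–Dawley rats self-administered cocaine (0.75 mg/kg/infusion iv, each paired with light/pump cue) in 14 daily 180 min sessions, reaching FR5 stability. After 24 h they received saline (1 mL/kg ip) or compound (1 mg/kg ip) 15 min before a cue reactivity test.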

[4] = biological target: D(1A) dopamine receptor (Homo sapiens) (UniProt P21728); assay: Displacement of [3H]-SCH23390 from recombinant human D1R expressed in HEKT cell membranes at 10 uM after 90 mins by scintillation counting method relative to control
D(1A) dopamine receptor (Homo sapiens), sequence (P21728 whole entry): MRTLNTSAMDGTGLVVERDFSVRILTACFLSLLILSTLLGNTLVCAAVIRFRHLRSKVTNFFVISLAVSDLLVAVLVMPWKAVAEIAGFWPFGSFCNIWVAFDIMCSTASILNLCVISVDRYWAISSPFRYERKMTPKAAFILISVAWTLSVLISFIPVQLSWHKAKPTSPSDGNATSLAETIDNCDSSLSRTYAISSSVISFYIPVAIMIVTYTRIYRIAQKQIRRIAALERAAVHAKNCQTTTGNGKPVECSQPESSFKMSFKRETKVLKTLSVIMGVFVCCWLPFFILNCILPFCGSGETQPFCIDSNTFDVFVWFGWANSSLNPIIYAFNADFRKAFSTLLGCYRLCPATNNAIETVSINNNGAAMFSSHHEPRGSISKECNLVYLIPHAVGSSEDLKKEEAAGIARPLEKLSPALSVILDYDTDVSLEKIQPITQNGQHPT

[5] = biological target: D(2) dopamine receptor (Homo sapiens) (UniProt P14416); assay: Displacement of [3H]-N-methylspiperone from recombinant human D2R expressed in fibroblast membranes at 10 uM after 90 mins by scintillation counting method relative to control; type: cell membranes
D(2) dopamine receptor (Homo sapiens), sequence (P14416 whole entry): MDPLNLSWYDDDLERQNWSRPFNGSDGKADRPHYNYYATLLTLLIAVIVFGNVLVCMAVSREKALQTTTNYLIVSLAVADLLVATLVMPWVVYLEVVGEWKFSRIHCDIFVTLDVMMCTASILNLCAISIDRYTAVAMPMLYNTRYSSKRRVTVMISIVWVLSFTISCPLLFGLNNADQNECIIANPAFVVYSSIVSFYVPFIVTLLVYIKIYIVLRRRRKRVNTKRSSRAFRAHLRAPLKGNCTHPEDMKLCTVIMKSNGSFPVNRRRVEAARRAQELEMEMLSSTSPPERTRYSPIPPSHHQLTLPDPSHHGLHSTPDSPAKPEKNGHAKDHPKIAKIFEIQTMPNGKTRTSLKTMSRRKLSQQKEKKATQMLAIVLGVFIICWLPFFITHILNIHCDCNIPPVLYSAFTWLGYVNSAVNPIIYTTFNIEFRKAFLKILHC

5-hydroxytryptamine receptor 1E (Homo sapiens), sequence (P28566 whole entry): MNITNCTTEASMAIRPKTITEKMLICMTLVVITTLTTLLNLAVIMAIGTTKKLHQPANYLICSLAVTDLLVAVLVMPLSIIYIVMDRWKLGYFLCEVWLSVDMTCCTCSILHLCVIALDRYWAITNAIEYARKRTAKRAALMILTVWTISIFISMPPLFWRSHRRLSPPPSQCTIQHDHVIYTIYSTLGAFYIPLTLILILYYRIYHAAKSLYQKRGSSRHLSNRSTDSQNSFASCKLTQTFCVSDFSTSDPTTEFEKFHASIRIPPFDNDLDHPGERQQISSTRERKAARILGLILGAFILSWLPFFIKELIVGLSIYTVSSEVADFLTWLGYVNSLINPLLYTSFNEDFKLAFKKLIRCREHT

`CCCCCCCCCCC[C@@H]1CCN[C@H](C(=O)NCC(O)CO)C1` (relative stereo) was tested, and the inhibition [1] was 0.7%, the Activity (Rattus norvegicus [2]) was 30% and the Activity (Rattus norvegicus [3]) was “Non-Toxic”. For the same compound, the inhibition [4] was 29.3% and the inhibition [5] was 28.8%.

From ChEMBL document CHEMBL4308830, “Design, Synthesis, and Characterization of 4-Undecylpiperidine-2-carboxamides as Positive Allosteric Modulators of the Serotonin (5-HT) 5-HT2C Receptor” (J Med Chem, 2018)
